In brackets after ≈: the same amount, converted by molar mass. Activity calls are given as the source filed them.
What was measured:
Escherichia coli [1] = test: Antibacterial activity against Escherichia coli BW25113; format: functional
Escherichia coli [2] = test: Antibacterial activity against Escherichia coli; format: functional
Escherichia coli [3] = test: Antibacterial activity against Escherichia coli APEC_O2; format: functional
Escherichia coli [4] = test: Antibacterial activity against Escherichia coli ATCC 35218; format: functional
Escherichia coli [5] = test: Antibacterial activity against Escherichia coli AG100A; format: functional
Morganella morganii [6] = test: Bacteriostatic activity against Morganella morganii UM573 incubated for 24 hrs by time-kill assay; format: functional, organism-based
Summary of the method: (§1)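 Log-phase cultures (~5×10^6 CFU mL−1) in cation-adjusted Mueller–Hinton broth at 37 °C are given drugs alone or combined at ¼ MIC; untreated growth is the control. At 0, 4, 8, 12 and 24 h, samples are diluted […] in 0.7% NaCl, 100 µL is plated on Mueller–Hinton agar overnight at 37 °C, and colonies are counted. Three repeats, mean reported.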

Morganella morganii [7] = test: Antibacterial activity against Morganella morganii UM573 incubated for 16 to 18 hrs by broth microdilution method; format: functional; conditions: time 16-18 hrs
Summary of the method: (§2)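 CLSI broth microdilution in cation-adjusted Mueller–Hinton broth, inoculum 5×10^5 CFU mL−1. Ranges tested: colistin 1024–2 μg mL−1, CCCP 80–1 μg mL−1, argatroban 1024–2 μg mL−1. Incubation is 37 °C for 16–18 h. Growth is visualized with triphenyl tetrazolium chloride, and the MIC is interpreted by CLSI breakpoint criteria.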

Klebsiella pneumoniae [8] = test: Bacteriostatic activity against Klebsiella pneumoniae UK48 incubated for 24 hrs by time-kill assay; format: functional, organism-based; summary of the method: as §1
Klebsiella pneumoniae [9] = test: Antibacterial activity against Klebsiella pneumoniae UK48 incubated for 16 to 18 hrs by broth microdilution method; format: functional; conditions: time 16-18 hrs; summary of the method: as §2
Morganella morganii [10] = test: Antibacterial activity against Morganella morganii UM869 incubated for 16 to 18 hrs by broth microdilution method; format: functional; conditions: time 16-18 hrs; summary of the method: as §2
Klebsiella pneumoniae [11] = test: Antibacterial activity against Klebsiella pneumoniae UK48 assessed as efflux pump inhibition by measuring mean fluorescence intensity incubated for 30 mins by EtBr staining based assay; format: functional, organism-based
Summary of the method: (§3)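 Isolates grown in LB broth and adjusted to 0.5 McFarland. Cultures with no drug, CCCP or test agent (fraction of each agent's MIC per isolate) were shaken 30 min at 37 °C, then swabbed cartwheel-style onto TSA plates containing EtBr 2.5 mg L⁻¹ and incubated 18 h at 37 °C. Swab fluorescence was imaged and mean intensity compared by Student's t-test. K. pneumoniae ATCC13882 and SDL79 served as controls.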

Morganella morganii [12] = test: Bacteriostatic activity against Morganella morganii UM869 incubated for 24 hrs by time-kill assay; format: functional, organism-based; summary of the method: as §1
Morganella morganii [13] = test: Antibacterial activity against Morganella morganii UM869 assessed as efflux pump inhibition by measuring mean fluorescence intensity incubated for 30 mins by EtBr staining based assay; format: functional, organism-based; summary of the method: as §3
Morganella morganii [14] = test: Antibacterial activity against Morganella morganii UM573 assessed as efflux pump inhibition by measuring mean fluorescence intensity incubated for 30 mins by EtBr staining based assay; format: functional, organism-based; summary of the method: as §3
Escherichia coli [15] = test: Antibacterial activity against Escherichia coli by broth dilution method; format: functional
Morganella morganii [16] = test: Synergistic antibacterial activity against Morganella morganii UM573 in presence of colistin by checkerboard assay; format: functional
Summary of the method: (§4)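 Checkerboard run in triplicate in cation-supplemented Mueller–Hinton broth. Colistin 512 to 1 µg mL−1 is crossed with argatroban 256 to 2 µg mL−1. Inoculum is ~5–6×10^5 CFU mL−1, incubated 37 °C for 24 h. ΣFIC = C_A/MIC_A + C_B/MIC_B, where C is each drug's concentration in combination at the MIC well.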

Klebsiella pneumoniae [17] = test: Synergistic antibacterial activity against Klebsiella pneumoniae UK48 in presence of colistin by checkerboard assay; format: functional; summary of the method: as §4
Morganella morganii [18] = test: Synergistic antibacterial activity against Morganella morganii UM869 in presence of colistin by checkerboard assay; format: functional; summary of the method: as §4

Compound: CC1=CC(=O)c2c(O)cccc2C1=O [PLUMBAGIN]
- MIC (Escherichia coli [1]): 128 µg/mL (≈ 680 µM)

Compound: O=c1[nH]c2ccccc2n1C1CCN(CCCC(c2ccc(F)cc2)c2ccc(F)cc2)CC1 [PIMOZIDE]
- MIC (Escherichia coli [2]): 92.3 µg/mL (≈ 200 µM)

Compound: O=c1c(-c2ccc(O)cc2)coc2cc(O)ccc12 [DAIDZEIN]
- MIC (Escherichia coli [2]): 16 µg/mL (≈ 62.9 µM)

Compound: CN[C@H]1CC[C@@H](c2ccc(Cl)c(Cl)c2)c2ccccc21 [SERTRALINE]
- MIC (Escherichia coli [3]): 32 µg/mL (≈ 104 µM)

Compound: CC1(C)Cc2c(C#N)c(SCCc3ccccc3)nc(N3CCOCC3)c2CO1
- MIC (Escherichia coli [2]): 4.05 µg/mL (≈ 9.89 µM)

Compound: CC(C)=CC[C@@H](O)C1=CC(=O)c2c(O)ccc(O)c2C1=O [SHIKONIN]
- MIC (Escherichia coli [1]): 256 µg/mL (≈ 888 µM)

Compound: CC(=O)NC[C@H]1CN(c2ccc(N3CCOCC3)c(F)c2)C(=O)O1 [LINEZOLID]
- MIC (Escherichia coli [2]): 512 µg/mL (≈ 1520 µM)

Compound: C[C@H]1[C@H](OC(=O)CCC(=O)O)O[C@@H]2O[C@@]3(C)CC[C@H]4[C@H](C)CC[C@@H]1[C@@]24OO3 [ARTESUNATE]
- MIC (Escherichia coli [4]): 4100 µg/mL (≈ 10700 µM)

Compound: CC(C)=CCC/C(C)=C/CO [GERANIOL]
- MIC (Escherichia coli [5]): 64 µg/mL (≈ 415 µM)

Compound: O=c1c(O)c(-c2ccc(O)c(O)c2)oc2cc(O)cc(O)c12 [QUERCETIN]
- MIC (Escherichia coli [1]): 1020 µg/mL (≈ 3390 µM)

Compound: C[C@H]1[C@H](C)CC[C@]2(C(=O)O)CC[C@]3(C)C(=CC[C@@H]4[C@@]5(C)CC[C@H](O)C(C)(C)[C@@H]5CC[C@]43C)[C@H]12 [URSOLIC ACID]
- MIC (Escherichia coli [2]): 50 µg/mL (≈ 109 µM)

Compound: N#CC(C#N)=NNc1cccc(Cl)c1 [CARBONYL CYANIDE M-CHLOROPHENYLHYDRAZONE]
- Activity (Morganella morganii [6]): Active
- MIC (Morganella morganii [7]): 20 µg/mL (≈ 97.7 µM)
- Activity (Klebsiella pneumoniae [8]): Active
- MIC (Klebsiella pneumoniae [9]): 5 µg/mL (≈ 24.4 µM)
- MIC (Morganella morganii [10]): 20 µg/mL (≈ 97.7 µM)
- Activity (Klebsiella pneumoniae [11]): Active
- Activity (Morganella morganii [12]): Active
- Activity (Morganella morganii [13]): Active
- Activity (Morganella morganii [14]): Active

Compound: CC[C@H]1OC(=O)[C@H](C)[C@@H](O[C@H]2C[C@@](C)(OC)[C@@H](O)[C@H](C)O2)[C@H](C)[C@@H](O[C@@H]2O[C@H](C)C[C@H](N(C)C)[C@H]2O)[C@](C)(O)C[C@@H](C)C(=O)[C@H](C)[C@@H](O)[C@]1(C)O [ERYTHROMYCIN]
- MIC (Escherichia coli [2]): 367 µg/mL (≈ 500 µM)

Compound: CC[n+]1c(-c2ccccc2)c2cc(N)ccc2c2ccc(N)cc21 [HOMIDIUM]
- MIC (Escherichia coli [2]): 512 µg/mL

Compound: O=C(Nc1ccccc1)c1ccccc1C(=O)Nc1ccccc1
- MIC (Escherichia coli [15]): 64 µg/mL (≈ 202 µM)

Compound: Cc1onc(-c2ccccc2)c1C(=O)N[C@@H]1C(=O)N2[C@@H]1SC(C)(C)[C@@H]2C(=O)O [OXACILLIN]
- MIC (Escherichia coli [2]): 1020 µg/mL (≈ 2550 µM)

Compound: OC(c1cc(-c2ccc(C(F)(F)F)cc2)nc(C(F)(F)F)c1)C1CCCCN1 (centres undefined) [ENPIROLINE]
- MIC (Escherichia coli [15]): 20.2 µg/mL (≈ 50 µM)

Compound: C[C@@H]1CNc2c(cccc2S(=O)(=O)N[C@@H](CCCNC(=N)N)C(=O)N2CC[C@@H](C)C[C@@H]2C(=O)O)C1
- MIC (Morganella morganii [16]): 128 µg/mL
- MIC (Klebsiella pneumoniae [17]): 64 µg/mL
- MIC (Morganella morganii [18]): 128 µg/mL
- Activity (Morganella morganii [6]): inactive
- MIC (Morganella morganii [7]): ≥ 512 µg/mL
- Activity (Klebsiella pneumoniae [8]): inactive
- MIC (Klebsiella pneumoniae [9]): ≥ 512 µg/mL
- MIC (Morganella morganii [10]): ≥ 512 µg/mL
- Activity (Klebsiella pneumoniae [11]): Active
- Activity (Morganella morganii [12]): inactive
- Activity (Morganella morganii [13]): Active
- Activity (Morganella morganii [14]): Active

Compound: CN(C)CCC=C1c2ccccc2CCc2ccccc21 [AMITRIPTYLINE]
- MIC (Escherichia coli [1]): 444 µg/mL (≈ 1600 µM)

Compound: Nc1ccnc2ccccc12 [QUINOLIN-4-AMINE]
- MIC (Escherichia coli [15]): 14.4 µg/mL (≈ 100 µM)

Compound: CC(Cc1ccc(O)c(O)c1)C(C)Cc1ccc(O)c(O)c1 (centres undefined) [NORDIHYDROGUAIARETIC ACID]
- MIC (Escherichia coli [1]): 512 µg/mL (≈ 1690 µM)

Compound: CN(C)CCCN1c2ccccc2Sc2ccc(Cl)cc21 [CHLORPROMAZINE]
- MIC (Escherichia coli [1]): 256 µg/mL (≈ 803 µM)

Compound: O=c1c2cc(O)c(O)cc2oc2cc(O)c([C@@H]3O[C@H](CO)[C@@H](O)[C@H](O)[C@H]3O)c(O)c12 [MANGIFERIN]
- MIC (Escherichia coli [1]): 512 µg/mL (≈ 1210 µM)

Compound: O=C(Cc1cccs1)N[C@@H]1C(=O)N2C(C(=O)O)=C(/C=C/c3ccc([N+](=O)[O-])cc3[N+](=O)[O-])CS[C@H]12 [NITROCEFIN]
- MIC (Escherichia coli [2]): 1.9 µg/mL (≈ 3.68 µM)

Compound: C[C@H]1[C@@H](O)O[C@@H]2O[C@@]3(C)CC[C@H]4[C@H](C)CC[C@@H]1[C@@]24OO3 [ARTENIMOL]
- MIC (Escherichia coli [4]): 1020 µg/mL (≈ 3600 µM)

Reference: ChEMBL document CHEMBL5357045, “Development of pharmacophore models for AcrB protein and the identification of potential adjuvant candidates for overcoming efflux-mediated colistin resistance” (2024)
